ChEMBL document CHEMBL2203173 (J Med Chem, 2012)
The source made the active and inactive calls. The rule behind the calls is not given here.

Key:
SK-N-MC [1] = assay: Antiproliferative activity at human SK-N-MC cells after 72 hrs by MTT assay; type: functional, cell-based
A549 [2] = assay: Ratio of compound IC50 to Dp44mT IC50 for human A549 cells; type: functional
DMS-53 [3] = assay: Antiproliferative activity at human DMS53 cells after 72 hrs by MTT assay; type: functional, cell-based
SK-N-MC [4] = assay: Ratio of Dp4mT IC50 to compound IC50 for human SK-N-MC cells; type: functional
A549 [5] = assay: Antiproliferative activity at human A549 cells after 72 hrs by MTT assay; type: functional, cell-based; details: Homo sapiens, A549, 72 h
DMS-53 [6] = assay: Antitumor activity against human DMS53 cell xenografted BALB/c nu/nu mouse assessed as reduction in tumor volume at 7.5 mg/kg, po administered for 3 times a week measured after 20 days (reference value: 997 155 mm'3); type: functional, organism-based; design: dose 7.5 mg/kg
Summary of the method: (§1)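 DMS-53 xenograft nude mice gavaged 3 times/week with agent in 30% propylene glycol/saline or with vehicle alone. Net tumor volume followed for 20 days; the study ended when control tumors neared the 1000 mm3 ethical limit. Tumors excised and wet-weighed on day 20. n = 6–11 mice/condition, mean ± SD.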

DMS-53 [7] = assay: Antitumor activity against human DMS53 cells xenografted in BALB/c nu/nu mouse assessed as reduction of tumor volume at 6 mg/kg, iv administered for 5 days a week measured after 21 days (RVb = 922 94 mm'3); type: functional, organism-based; design: dose 6 mg/kg
Summary of the method: (§2)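 Nude mice bearing DMS-53 xenografts began dosing once tumors reached 100 mm3. Agents given iv by tail vein 5 days/week in vehicle of 30% propylene glycol/saline, with vehicle controls. Net tumor volume followed for 21 days. Mice sacrificed on day 21 and tumors excised and wet-weighed.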

DMS-53 [8] = assay: Antitumor activity against human DMS53 cells xenografted in BALB/c nu/nu mouse assessed as reduction of tumor volume at 3 mg/kg, iv administered for 5 days a week measured after 21 days (RVb = 922 94 mm'3); type: functional, organism-based; design: dose 3 mg/kg; summary of the method: as §2
DMS-53 [9] = assay: Antitumor activity against human DMS53 cell xenografted BALB/c nu/nu mouse assessed as reduction in tumor volume at 10 mg/kg, po administered for 3 times a week measured after 20 days (reference value: 997 155 mm'3); type: functional, organism-based; design: dose 10 mg/kg; summary of the method: as §1

Molecule `CCN(CC)C(=S)N/N=C(\c1ccccc1)c1ccccn1` has an IC50 (SK-N-MC [1]) of 11 nM.

In the case of `CN(C(=S)NN=C(c1ccccn1)c1ccccn1)C1CCCCC1`, the “Ratio IC50” value (A549 [2]) is reported as 5, the IC50 (DMS-53 [3]; dms-53) is reported as 8 nM and the “Ratio IC50” value (SK-N-MC [4]) is reported as 23. The IC50 (SK-N-MC [1]) was 13 nM.

Molecule `Nc1ccn([C@@H]2O[C@H](CO)[C@@H](O)C2(F)F)c(=O)n1` [GEMCITABINE] has an IC50 (A549 [5]) of 20 nM and an IC50 (DMS-53 [3]; Homo sapiens, DMS-53, 72 h) of 9 nM.

For `CCN(C)C(=S)NN=C(c1ccccn1)c1ccccn1`, the Activity (DMS-53 [6]) was “Active”, the Activity (DMS-53 [7]) was “Active” and the Activity (DMS-53 [8]) was “Active”. The Activity (DMS-53 [9]) was “Active”.
